Experimental data as given in ChEMBL document CHEMBL4152240, “Synthesis, cytotoxicity and structure-activity relationship of indolizinoquinolinedione derivatives as DNA topoisomerase IB catalytic inhibitors” (2018).
Activity calls are given as the source filed them. The calls are words filed in the database; no cut-off is given here.

Key:
[1] = tested on: DNA; test: Induction of unwinding effect of Escherichia coli supercoiled pBR322 DNA at 1 to 9 uM preincubated with DNA for 10 mins followed by excess calf thymus TOP1 addition and measured after 30 mins by agarose gel electrophoresis; assay type: nucleic-acid assay
Outline: (§1)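 Compound (1, 3, 9 µM) preincubated with pBR322 DNA, supercoiled or relaxed, at room temperature for 10 min. Excess TOP1 then added and incubated 30 min at 37 C. Stopped with SDS/proteinase K. Ethidium bromide (0.3-1.2 mg/L) as positive control. Run on 0.8% agarose in TBE at 4.6 V/cm for 1.5 h, stained with gel red, UV visualized.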

[2] = tested on: A549; test: Cytotoxicity against human A549 cells assessed as growth inhibition after 72 hrs by MTT assay; assay type: functional; conditions: A549, 72 h
Outline: (§2)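 Five-dose MTT growth assay, compounds predissolved in DMSO, 72 h exposure at 37 C. Cells kept in RPMI-1640 or DMEM, 37 C, 5% CO2, passage 3-6. MTT (1 mg/mL in PBS) added for 4 h, formazan dissolved in DMSO, OD 570 nm. GI50 (50% growth inhibition) by nonlinear regression. Means ± SD, at least three repeats.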

[3] = tested on: HCT-116; test: Induction of apoptosis in human HCT116 cells assessed as viable cells at 9 uM after 12 hrs by annexin V-FITC/propidium iodide staining-based flow cytometric method (reference value: 97.60 to 98.95%); assay type: functional; conditions: HCT-116, 12 h, read-out: Activity
[4] = tested on: HCT-116; test: Induction of apoptosis in human HCT116 cells assessed as early apoptotic cells at 1 uM after 12 hrs by annexin V-FITC/propidium iodide staining-based flow cytometric method (reference value: 0.47 to 1.19%); assay type: functional
[5] = tested on: HCT-116; test: Induction of apoptosis in human HCT116 cells after 12 hrs by annexin V-FITC/propidium iodide staining-based flow cytometric method; assay type: functional, cell-based
[6] = tested on: HCT-116; test: Cytotoxicity against human HCT116 cells assessed as growth inhibition after 72 hrs by MTT assay; assay type: functional; conditions: HCT-116, 72 h; outline: as §2
[7] = tested on: Huh-7; test: Cytotoxicity against human HuH7 cells assessed as growth inhibition after 72 hrs by MTT assay; assay type: functional; conditions: Huh-7, 72 h; outline: as §2
[8] = tested on: CCRF-CEM; test: Cytotoxicity against human CCRF-CEM cells assessed as growth inhibition after 72 hrs by MTT assay; assay type: functional; outline: as §2
[9] = tested on: HCT-116; test: Induction of apoptosis in human HCT116 cells assessed as viable cells at 1 uM after 12 hrs by annexin V-FITC/propidium iodide staining-based flow cytometric method (reference value: 97.60 to 98.95%); assay type: functional; conditions: HCT-116, 12 h, read-out: Activity
[10] = tested on: HCT-116; test: Induction of apoptosis in human HCT116 cells assessed as early apoptotic cells at 3 uM after 12 hrs by annexin V-FITC/propidium iodide staining-based flow cytometric method (reference value: 0.47 to 1.19%); assay type: functional
[11] = tested on: DNA; test: Induction of unwinding effect of Escherichia coli relaxed pBR322 DNA at 1 to 9 uM preincubated with DNA for 10 mins followed by excess calf thymus TOP1 addition and measured after 30 mins by agarose gel electrophoresis; assay type: nucleic-acid assay; outline: as §1
[12] = tested on: HCT-116; test: Induction of apoptosis in human HCT116 cells assessed as late apoptotic cells at 9 uM after 12 hrs by annexin V-FITC/propidium iodide staining-based flow cytometric method (reference value: 0.34 to 0.81%); assay type: functional
[13] = tested on: HCT-116; test: Induction of apoptosis in human HCT116 cells assessed as late apoptotic cells at 1 uM after 12 hrs by annexin V-FITC/propidium iodide staining-based flow cytometric method (reference value: 0.34 to 0.81%); assay type: functional
[14] = tested on: HCT-116; test: Induction of apoptosis in human HCT116 cells assessed as early apoptotic cells at 9 uM after 12 hrs by annexin V-FITC/propidium iodide staining-based flow cytometric method (reference value: 0.47 to 1.19%); assay type: functional
[15] = tested on: HCT-116; test: Induction of apoptosis in human HCT116 cells assessed as late apoptotic cells at 3 uM after 12 hrs by annexin V-FITC/propidium iodide staining-based flow cytometric method (reference value: 0.34 to 0.81%); assay type: functional
[16] = tested on: DU-145; test: Cytotoxicity against human DU145 cells assessed as growth inhibition after 72 hrs by MTT assay; assay type: functional; conditions: DU-145, 72 h; outline: as §2
[17] = target: T1, Topoisomerase I (Bos taurus) (UniProt Q2HPH0); test: Inhibition of calf thymus TOP1-mediated relaxation of supercoiled pBR322 DNA at 125 uM after 30 mins by agarose gel electrophoresis relative to control
T1 sequence (whole entry): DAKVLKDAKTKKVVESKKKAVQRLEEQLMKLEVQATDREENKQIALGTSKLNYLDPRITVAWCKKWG
Outline: (§3)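 0.5 µg supercoiled pBR322 in buffer (10 mM Tris-HCl pH 7.5, 50 mM KCl, 5 mM MgCl2, BSA, DTT) with 1 unit calf thymus TOP1, with or without compound (0.2-125 µM), 30 min at 37 C. Run on 0.8% agarose/TBE at 4.6 V/cm for 1.5 h, gel red stained. Activity graded in bands (e.g. +++ 81-120%). At least two independent repeats.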

[18] = target: T1, Topoisomerase I (Bos taurus); test: Inhibition of calf thymus TOP1-mediated relaxation of supercoiled pBR322 DNA after 30 mins by agarose gel electrophoresis; outline: as §3
[19] = target: T1, Topoisomerase I (Bos taurus); test: Inhibition of calf thymus TOP1-mediated relaxation of supercoiled pBR322 DNA at 25 uM after 30 mins by agarose gel electrophoresis relative to camptothecin; outline: as §3
[20] = tested on: HCT-116; test: Induction of apoptosis in human HCT116 cells assessed as viable cells at 3 uM after 12 hrs by annexin V-FITC/propidium iodide staining-based flow cytometric method (reference value: 97.60 to 98.95%); assay type: functional; conditions: HCT-116, 12 h, read-out: Activity
[21] = Cytotoxicity against human RC0.1 cells assessed as growth inhibition after 72 hrs by MTT assay; assay type: functional
[22] = target: T1, Topoisomerase I (Bos taurus); conditions: 0.2 to 1 uM
[23] = tested on: DNA; test: Induction of unwinding effect of Escherichia coli supercoiled pBR322 DNA at 0.3 to 1.2 mg/L preincubated with DNA for 10 mins followed by excess calf thymus TOP1 addition and measured after 30 mins by agarose gel electrophoresis; assay type: nucleic-acid assay
Outline: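 Supercoiled or relaxed pBR322 DNA was preincubated with ethidium bromide (0.3, 0.6, 1.2 mg/L, positive control) for 10 min at room temperature. Excess TOP1 was then added for 30 min at 37 °C. The reaction was stopped with SDS/proteinase K, run on 0.8% agarose in TBE at 4.6 V/cm for 1.5 h, then gel-red stained and UV imaged.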

[24] = Resistance ratio of GI50 for human HCT116 cells expressing TOP1 siRNA to GI50 for human HCT116 cells; assay type: functional
Outline: (§4)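 Resistance ratio: the GI50 in the resistant or TOP1-knockdown subline divided by the GI50 in the matching parental line.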

[25] = tested on: NCI/ADR-RES; test: Cytotoxicity against human MCF7/ADR cells assessed as growth inhibition after 72 hrs by MTT assay; assay type: functional
Outline: (§5)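 MTT growth assay in drug-resistant sublines and parental lines. HCT116-siTop1 was made by transfecting HCT116 with shRNA vectors expressing TOP1 siRNA. MCF-7, HepG2 and their ADR-resistant lines were gifts. Five-dose DMSO-predissolved compounds for 72 h at 37 C, then MTT 4 h, DMSO solubilization, OD 570 nm. GI50 by nonlinear regression. At least three repeats.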

[26] = Resistance ratio of GI50 for human RC0.1 cells to GI50 for human DU145 cells; assay type: functional
[27] = Resistance ratio of GI50 for human HepG2/ADR cells to GI50 for human HepG2 cells; assay type: functional; outline: as §4
[28] = tested on: HCT-116; test: Cytotoxicity against human HCT116 cells expressing TOP1 siRNA assessed as growth inhibition after 72 hrs by MTT assay; assay type: functional; conditions: HCT-116, 72 h; outline: as §5
[29] = Cytotoxicity against human HepG2/ADR cells assessed as growth inhibition after 72 hrs by MTT assay; assay type: functional; conditions: HepG2, 72 h; outline: as §5
[30] = Resistance ratio of GI50 for human MCF7/ADR cells to GI50 for human MCF7 cells; assay type: functional; outline: as §4
[31] = tested on: HepG2; test: Cytotoxicity against human HepG2 cells assessed as growth inhibition after 72 hrs by MTT assay; assay type: functional; conditions: HepG2, 72 h; outline: as §5
[32] = tested on: MCF7; test: Cytotoxicity against human MCF7 cells assessed as growth inhibition after 72 hrs by MTT assay; assay type: functional; conditions: MCF7, 72 h; outline: as §5

SMILES | Activity [1] | GI50 [2] [nM] | viability at 9 µM [3] [%] | Activity [4] [%] | Activity [5] | GI50 [6] [nM] | GI50 [7] [nM] | GI50 [8] [nM] | viability at 1 µM [9] [%] | Activity [10] [%] | Activity [11] | Activity [12] [%] | Activity [13] [%] | Activity [14] [%] | Activity [15] [%] | GI50 [16] [nM] | inhibition [17] [%] | inhibition [18] | inhibition [19] [%] | viability at 3 µM [20] [%] | further results
O=C1c2cccnc2C(=O)c2c1c(C(=O)OCCCN1CCCCC1)c1c(F)cccn21 | inactive | 72 | 61.7 | 2.14 | Dose-dependent effect | 27 | 120 | 350 | 93.4 | 2.5 | inactive | 31.59 | 3.98 | 4.73 | 16.74 | 210 | 100 | Dose-dependent effect | > 121 | 79 | –
O=C1c2cccnc2C(=O)c2c1c(C(=O)OCCN1CCCCC1)c1c(F)cccn21 | inactive | 290 | 57.1 | 2.12 | Dose-dependent effect | 25 | 59 | 380 | 95.2 | 1.26 | inactive | 38.17 | 2.39 | 2.47 | 10.47 | 91 | 100 | Dose-dependent effect | > 121 | 86.9 | –
CC[C@@]1(O)C(=O)OCc2c1cc1n(c2=O)Cc2cc3ccccc3nc2-1 [CAMPTOTHECIN] | – | 3 | – | – | – | – | 6 | 2 | – | – | – | – | – | – | – | 19 | 58 | – | – | – | GI50 [21]: 7530 nM; inhibition [22]: Active
CC[n+]1c(-c2ccccc2)c2cc(N)ccc2c2ccc(N)cc21 | – | – | – | – | – | – | – | – | – | – | – | – | – | – | – | – | – | – | – | – | Activity [23]: Active
O=C1c2cccnc2C(=O)c2c1c(C(=O)OCCN1CCCC1)c1c(F)cccn21 | inactive | 60 | 51.3 | 0.79 | Dose-dependent effect | 23 | 120 | 790 | 97.7 | 1.69 | inactive | 32.1 | 1.17 | 10.17 | 8.5 | 82 | 100 | Dose-dependent effect | > 121 | 86 | GI50 [21]: 2940 nM; RatioGI50 [24]: 6.5; GI50 [25]: 97 nM; RatioGI50 [26]: 36.8; RatioGI50 [27]: 7.5; GI50 [28]: 150 nM; GI50 [29]: 380 nM; RatioGI50 [30]: 1.1; GI50 [31]: 51 nM; GI50 [32]: 89 nM
